The text below walks through data of PMC10958515 (ACS Chemical Neuroscience, 2024).

Read-outs that look alike come from different tables or passages of the source.

By IC50 is commonly meant the concentration needed to halve the response being measured.

The target in one assay is hNaV1.5 (Homo sapiens, UniProt Q14524). As to the kind of experiment: Qube automated patch-clamp, NaV subtype inhibition. The format is cell-based. On the technique in general: Patch clamp records ionic current or voltage across a cell membrane.
Chain of hNaV1.5 (Q14524 whole entry): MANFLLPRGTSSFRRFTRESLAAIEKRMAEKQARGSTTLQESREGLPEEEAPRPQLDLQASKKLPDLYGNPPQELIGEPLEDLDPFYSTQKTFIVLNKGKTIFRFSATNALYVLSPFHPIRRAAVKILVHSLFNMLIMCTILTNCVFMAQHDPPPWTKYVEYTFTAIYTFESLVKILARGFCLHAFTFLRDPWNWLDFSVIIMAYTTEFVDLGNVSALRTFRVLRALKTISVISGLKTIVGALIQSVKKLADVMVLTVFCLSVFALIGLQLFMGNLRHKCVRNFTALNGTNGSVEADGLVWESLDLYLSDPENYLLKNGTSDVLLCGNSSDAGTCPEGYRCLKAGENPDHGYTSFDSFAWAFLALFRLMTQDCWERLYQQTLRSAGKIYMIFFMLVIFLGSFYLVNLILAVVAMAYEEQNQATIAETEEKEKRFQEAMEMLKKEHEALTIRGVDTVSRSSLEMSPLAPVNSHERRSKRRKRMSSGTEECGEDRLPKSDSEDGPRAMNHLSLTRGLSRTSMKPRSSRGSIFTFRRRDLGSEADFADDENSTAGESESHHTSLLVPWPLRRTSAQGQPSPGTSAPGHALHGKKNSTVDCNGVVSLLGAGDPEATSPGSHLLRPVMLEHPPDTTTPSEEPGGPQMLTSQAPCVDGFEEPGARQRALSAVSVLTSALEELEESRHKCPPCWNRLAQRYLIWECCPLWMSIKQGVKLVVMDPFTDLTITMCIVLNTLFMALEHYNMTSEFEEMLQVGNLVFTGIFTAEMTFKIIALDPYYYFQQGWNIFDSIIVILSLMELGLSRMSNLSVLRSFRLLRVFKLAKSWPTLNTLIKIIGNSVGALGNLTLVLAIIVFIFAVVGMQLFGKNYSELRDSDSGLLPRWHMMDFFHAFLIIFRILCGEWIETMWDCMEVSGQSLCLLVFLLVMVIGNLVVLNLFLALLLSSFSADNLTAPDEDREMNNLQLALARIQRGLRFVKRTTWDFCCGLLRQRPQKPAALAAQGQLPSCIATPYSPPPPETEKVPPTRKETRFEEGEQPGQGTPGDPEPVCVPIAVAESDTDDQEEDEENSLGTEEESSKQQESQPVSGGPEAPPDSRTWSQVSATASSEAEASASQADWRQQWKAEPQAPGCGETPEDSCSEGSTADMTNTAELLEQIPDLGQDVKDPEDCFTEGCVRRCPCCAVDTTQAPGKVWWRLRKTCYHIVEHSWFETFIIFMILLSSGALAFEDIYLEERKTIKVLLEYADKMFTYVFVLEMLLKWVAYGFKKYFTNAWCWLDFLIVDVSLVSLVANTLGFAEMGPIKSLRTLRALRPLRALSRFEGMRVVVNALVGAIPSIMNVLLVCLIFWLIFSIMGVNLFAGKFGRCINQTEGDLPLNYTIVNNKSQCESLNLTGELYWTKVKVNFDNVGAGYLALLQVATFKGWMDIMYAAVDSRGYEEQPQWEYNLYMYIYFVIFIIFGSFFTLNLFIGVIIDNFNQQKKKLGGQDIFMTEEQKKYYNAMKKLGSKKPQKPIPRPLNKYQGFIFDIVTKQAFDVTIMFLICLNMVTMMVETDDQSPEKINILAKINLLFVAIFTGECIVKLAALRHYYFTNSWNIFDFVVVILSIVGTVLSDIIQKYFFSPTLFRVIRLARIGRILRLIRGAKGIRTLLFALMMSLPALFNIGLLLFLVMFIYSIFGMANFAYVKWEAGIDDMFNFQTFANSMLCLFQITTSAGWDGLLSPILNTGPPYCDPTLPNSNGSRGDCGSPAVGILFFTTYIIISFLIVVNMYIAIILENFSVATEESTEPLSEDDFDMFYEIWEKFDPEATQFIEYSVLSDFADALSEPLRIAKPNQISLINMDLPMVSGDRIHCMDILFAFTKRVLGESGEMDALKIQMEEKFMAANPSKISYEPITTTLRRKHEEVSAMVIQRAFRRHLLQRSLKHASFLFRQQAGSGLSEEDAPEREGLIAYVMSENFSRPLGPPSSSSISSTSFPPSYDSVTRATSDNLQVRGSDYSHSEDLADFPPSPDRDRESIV
Assay [1] addresses T1, NaV1.6 (Homo sapiens, UniProt Q9UQD0). In words: Recovery from inactivation in presence of compound. The format is cell-based. The gist of the method: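 Human NaV1.6 cells on an automated planar patch-clamp platform at 27 °C. From −120 mV, a 10 s prepulse to 0 mV is followed by a 0 mV test pulse at varying intervals. Mean normalized recovery in compound is fitted biexponentially, and the slow time constant is plotted against concentration. The fraction recovered at 1.7 s quantifies the concentration dependence.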

Assay [2] deals with T1, NaV1.6. In words: Steady-state and use-dependent inhibition. Format: cell-based. The conditions noted are these: V0.5 holding potential.
A further assay concerns NaV. The conditions noted are these: cited from earlier work.
The next assay has as its target hNaV1.1 (Homo sapiens, UniProt P35498). In words: Qube automated patch-clamp, NaV subtype inhibition. The format is cell-based.
Another assay has as its target hNaV1.2 (Homo sapiens, UniProt Q99250). As to the kind of experiment: Qube automated patch-clamp, NaV subtype inhibition. The format is cell-based.
A further assay deals with seizures. The conditions noted are these: cited from earlier work.
[3] abbreviates: IC50 for steady-state inhibition (P1), first pulse.

T1 sequence (Q9UQD0 whole entry): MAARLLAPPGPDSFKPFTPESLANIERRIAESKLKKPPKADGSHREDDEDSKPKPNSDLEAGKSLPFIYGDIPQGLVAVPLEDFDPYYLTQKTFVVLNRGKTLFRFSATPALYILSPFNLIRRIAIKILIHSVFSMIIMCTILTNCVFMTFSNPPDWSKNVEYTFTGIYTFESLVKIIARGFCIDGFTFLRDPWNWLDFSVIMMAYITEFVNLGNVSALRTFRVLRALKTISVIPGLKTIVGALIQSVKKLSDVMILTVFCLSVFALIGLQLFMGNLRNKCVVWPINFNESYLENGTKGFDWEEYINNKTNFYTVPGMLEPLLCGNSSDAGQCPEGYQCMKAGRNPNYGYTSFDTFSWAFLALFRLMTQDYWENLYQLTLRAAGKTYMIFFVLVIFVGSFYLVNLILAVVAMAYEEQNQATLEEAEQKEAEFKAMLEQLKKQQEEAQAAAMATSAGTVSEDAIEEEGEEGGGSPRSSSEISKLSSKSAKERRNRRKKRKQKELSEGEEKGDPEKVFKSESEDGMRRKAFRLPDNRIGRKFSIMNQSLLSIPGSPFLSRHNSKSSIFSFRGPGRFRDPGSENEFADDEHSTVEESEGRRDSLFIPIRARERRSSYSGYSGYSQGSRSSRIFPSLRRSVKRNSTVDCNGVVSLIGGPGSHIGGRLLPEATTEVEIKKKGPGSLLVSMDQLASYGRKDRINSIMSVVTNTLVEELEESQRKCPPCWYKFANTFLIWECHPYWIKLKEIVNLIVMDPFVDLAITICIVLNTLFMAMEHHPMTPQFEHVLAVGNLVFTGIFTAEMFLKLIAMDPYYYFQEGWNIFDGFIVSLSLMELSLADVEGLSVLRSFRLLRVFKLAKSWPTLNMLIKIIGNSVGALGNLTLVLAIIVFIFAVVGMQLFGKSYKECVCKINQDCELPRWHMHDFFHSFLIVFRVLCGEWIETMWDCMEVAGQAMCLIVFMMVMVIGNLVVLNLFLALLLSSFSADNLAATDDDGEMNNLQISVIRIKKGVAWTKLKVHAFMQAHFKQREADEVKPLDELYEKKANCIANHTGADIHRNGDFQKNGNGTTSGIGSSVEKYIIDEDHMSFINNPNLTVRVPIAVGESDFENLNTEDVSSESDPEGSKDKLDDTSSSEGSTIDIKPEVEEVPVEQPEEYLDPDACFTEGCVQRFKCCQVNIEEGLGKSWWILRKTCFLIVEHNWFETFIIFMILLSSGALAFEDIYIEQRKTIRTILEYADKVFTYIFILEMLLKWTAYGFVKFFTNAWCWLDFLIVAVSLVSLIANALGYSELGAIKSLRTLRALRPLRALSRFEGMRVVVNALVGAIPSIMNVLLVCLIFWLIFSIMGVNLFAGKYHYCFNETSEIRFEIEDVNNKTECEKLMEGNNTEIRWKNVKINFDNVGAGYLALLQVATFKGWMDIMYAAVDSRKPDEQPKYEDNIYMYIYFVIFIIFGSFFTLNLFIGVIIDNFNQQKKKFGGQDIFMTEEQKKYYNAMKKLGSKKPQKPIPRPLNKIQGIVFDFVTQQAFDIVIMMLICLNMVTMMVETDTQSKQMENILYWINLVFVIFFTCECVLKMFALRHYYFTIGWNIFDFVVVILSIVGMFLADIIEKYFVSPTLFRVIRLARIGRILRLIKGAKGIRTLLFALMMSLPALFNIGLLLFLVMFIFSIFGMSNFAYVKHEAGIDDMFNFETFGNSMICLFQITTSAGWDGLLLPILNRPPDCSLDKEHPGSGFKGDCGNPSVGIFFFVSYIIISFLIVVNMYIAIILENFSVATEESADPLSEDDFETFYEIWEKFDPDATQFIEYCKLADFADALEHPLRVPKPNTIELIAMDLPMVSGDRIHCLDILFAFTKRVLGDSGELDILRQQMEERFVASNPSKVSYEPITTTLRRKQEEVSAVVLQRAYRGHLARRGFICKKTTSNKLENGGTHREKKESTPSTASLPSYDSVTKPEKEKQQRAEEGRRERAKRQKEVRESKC
T1 sequence (Q92913 1-192 isoform Q92913-2 partner): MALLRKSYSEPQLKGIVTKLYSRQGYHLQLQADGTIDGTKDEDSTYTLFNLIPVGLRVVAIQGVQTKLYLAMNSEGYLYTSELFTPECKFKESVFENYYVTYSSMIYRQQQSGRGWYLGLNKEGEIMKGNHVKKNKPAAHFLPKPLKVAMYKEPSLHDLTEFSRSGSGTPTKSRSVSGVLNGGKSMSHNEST

Turning to `O=C1NC(=O)C(c2ccccc2)(c2ccccc2)N1` [phenytoin], the IC50 came to 23.8 µM at hNaV1.5; 12.1 µM at NaV1.6 [2] (setting [3]); 6.8 µM on NaV1.6 [2] (read-out: IC50 for UDB (P500), 500th pulse). Also, the “time to fully equilibrate with the inactivated states” value on NaV1.6 [1] was at most 10 s.
As for `Nc1nnc(-c2cccc(Cl)c2Cl)c(N)n1` [lamotrigine], in the assay on NaV, the potency range was 10 to 100 µM.
Regarding `NC(=O)N1c2ccccc2C=Cc2ccccc21` [carbamazepine], the IC50 at hNaV1.5 came out at 41.1 µM; on NaV1.6 [2] (IC50 for UDB (P500), 500th pulse) it was 16.2 µM; against NaV1.6 [2] (setting [3]), 17 µM; against hNaV1.1, 39.3 µM; at hNaV1.2 it was 67.4 µM.
On to `COC[C@@H](NC(C)=O)C(=O)NCc1ccccc1` [lacosamide], for which the potency range in the assay with NaV was 10 to 100 µM.
For the compound `Cc1cc(S(=O)(=O)Nc2cscn2)c(F)cc1N(C)[C@H]1CCN(Cc2ccccc2)C1` [NBI-921352], the “efficacy in seizure models in vivo” value in the assay with seizures is “efficacious and have improved tolerability in rodent seizure models”.
